Measured values taken from paper PMC7564327 (Acta Pharmaceutica Sinica. B, 2020).

Experiments:
hOATP2B1 [1] = molecular target: T1, hOATP2B1 (Homo sapiens, UniProt O94956); assay: Inhibition of 3H-ES uptake in HEK293-hOATP2B1 cells; format: in vitro ADME; conditions: 100 μmol/L IPT, ISP; substrate 3H-ES
T1 sequence (O94956 1-709): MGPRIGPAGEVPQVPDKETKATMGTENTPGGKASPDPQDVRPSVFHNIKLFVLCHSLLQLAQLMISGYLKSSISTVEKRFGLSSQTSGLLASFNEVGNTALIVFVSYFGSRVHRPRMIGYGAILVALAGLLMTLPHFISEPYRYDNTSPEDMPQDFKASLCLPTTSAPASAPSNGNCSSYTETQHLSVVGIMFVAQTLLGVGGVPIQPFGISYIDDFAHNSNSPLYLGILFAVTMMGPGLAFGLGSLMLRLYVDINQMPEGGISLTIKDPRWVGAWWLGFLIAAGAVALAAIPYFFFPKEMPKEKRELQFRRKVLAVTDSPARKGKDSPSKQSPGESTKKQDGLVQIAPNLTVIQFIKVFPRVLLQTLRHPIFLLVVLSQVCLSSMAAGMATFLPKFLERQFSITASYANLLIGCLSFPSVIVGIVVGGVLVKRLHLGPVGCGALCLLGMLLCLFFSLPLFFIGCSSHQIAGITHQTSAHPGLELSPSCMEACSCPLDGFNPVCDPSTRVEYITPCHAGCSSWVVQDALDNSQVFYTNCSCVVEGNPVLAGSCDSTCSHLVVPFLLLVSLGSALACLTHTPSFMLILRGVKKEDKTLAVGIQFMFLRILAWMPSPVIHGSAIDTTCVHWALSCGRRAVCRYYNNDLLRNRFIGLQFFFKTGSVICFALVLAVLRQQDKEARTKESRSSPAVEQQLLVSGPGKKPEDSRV
In short: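 Test compounds were made as DMSO stocks (20 mmol/L, or 10 mg/mL for extract) and diluted in PBS to a final DMSO below 0.5%. Cells were exposed at 37 °C to probe plus or minus test compound. The probe was 5 μmol/L ¹⁴C-PAH for 5 min (hOAT1) or 50 nmol/L ³H-estrone sulfate for 2 min (hOAT3, hOATP2B1). Screens used 100 μmol/L (extract 100 mg/L); IC50 came from varied concentrations. Cells were then given three cold DPBS washes, lysed in 0.1 mol/L NaOH and read by scintillation counting. Data are mean ± SD, n = 3.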

mOatp1a1 = assay: qRT-PCR of mOatp1a1 mRNA in liver of treated mice; format: in vivo; conditions: mice given 20 mg/kg TDE with 20 mg/kg IPT, ISP or 200 mg/kg AD extract, 4 h
mOatp1b2 = assay: qRT-PCR of mOatp1b2 mRNA in liver of treated mice; format: in vivo; conditions: mice given 20 mg/kg TDE with 20 mg/kg IPT, ISP or 200 mg/kg AD extract, 4 h
hOATP2B1 [2] = molecular target: T1, hOATP2B1; assay: Cellular uptake in HEK293-hOATP2B1 vs Mock cells; format: in vitro ADME; conditions: 100 μmol/L, substrate if >2-fold of wild type
mice liver slices = assay: In vitro uptake of TDE in mice liver slices; format: in vitro ADME, Kunming mice; conditions: mice liver slices, TDE 10 μmol/L
In short: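 Kunming mice (20–25 g, fasted 12 h) were anaesthetised with urethane, and kidney or liver was decapsulated into ice-cold oxygenated buffer at pH 7.5. Slices of about 30 mg were preincubated 5 min under carbogen at 4 or 37 °C. They were then incubated with 10 μmol/L test compound for 5, 10 or 30 min, with or without reference OAT1/OAT3 or OATP inhibitors or co-ingredients. Slices were then washed, blotted, weighed and homogenised, then extracted with methanol and an internal standard for HPLC–MS.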

SMILES | inhibition to hOATP2B1 (hOATP2B1 [1]) | mRNA level of mOatp1a1 decreased to, compared to TDE alone (mOatp1a1) [%] | mRNA level of mOatp1b2 decreased to, compared to TDE alone (mOatp1b2) [%] | accumulation in HEK293-hOATP2B1 vs HEK293 wild type (hOATP2B1 [2]) | effect on the uptake of TDE in liver slices (mice liver slices)
CC(C)=CCOc1c2occc2cc2ccc(=O)oc12 [IPT, imperatorin] | weak or no inhibition | 22 | 61 | less than 2 fold | significant inhibition
CC(C)=CCOc1c2ccoc2cc2oc(=O)ccc12 [ISP, isoimperatorin] | weak or no inhibition | 37 | 50 | less than 2 fold | significant inhibition
